Laboratory results: ChEMBL document CHEMBL3769360, “Phthalimido-thiazoles as building blocks and their effects on the growth and morphology of Trypanosoma cruzi” (Eur J Med Chem, 2016)
Active and inactive are the calls of the source. The calls are words filed in the database; no cut-off is given here.

Tests used:
[1] = test system: Trypanosoma cruzi; assay: Induction of apoptosis in trypamostigote form of Trypanosoma cruzi Y assessed as early apoptotic cells after 24 hrs by Annexin V-FITC/propidium iodide staining based flow cytometry; type: functional, organism-based
Outline: (§1)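 Trypomastigotes (1 × 10^7) incubated 24 h at 37 °C with or without compound. Then labelled with annexin V-FITC and propidium iodide using a kit per the manufacturer's instructions and analysed by flow cytometry. Two independent experiments, each concentration in duplicate; comparison against untreated cells.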

[2] = test system: Trypanosoma cruzi; assay: Induction of apoptosis in trypamostigote form of Trypanosoma cruzi Y assessed as necrotic cells at 5 uM after 24 hrs by Annexin V-FITC/propidium iodide staining based flow cytometry; type: functional, organism-based; outline: as §1
[3] = test system: Trypanosoma cruzi; assay: Induction of ultrastructural changes in trypamostigote form of Trypanosoma cruzi Y assessed as blebs in flagellum at IC50 after 24 hrs by scanning electron microscopic analysis; type: functional, organism-based
Outline: (§2)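 Trypomastigotes cultured 24 h in RPMI 1640 (pH 7.5, 20 mM HEPES, 10% FBS, penicillin/streptomycin) with compound at two concentrations (1× and 2×). Washed in PBS and fixed in glutaraldehyde/formaldehyde in 0.1 M cacodylate pH 6.8, then OsO4 postfixed. Dehydrated in graded ethanol, CO2 critical-point dried, gold-coated and examined by SEM against untreated controls.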

[4] = test system: Trypanosoma cruzi; assay: Induction of apoptosis in trypamostigote form of Trypanosoma cruzi Y assessed as necrotic cells after 24 hrs by Annexin V-FITC/propidium iodide staining based flow cytometry; type: functional, organism-based; outline: as §1
[5] = test system: Trypanosoma cruzi; assay: Induction of apoptosis in trypamostigote form of Trypanosoma cruzi Y assessed as early apoptotic cells at 5 and 25 uM after 24 hrs by Annexin V-FITC/propidium iodide staining based flow cytometry; type: functional, organism-based; outline: as §1
[6] = test system: Trypanosoma cruzi; assay: Induction of ultrastructural changes in trypamostigote form of Trypanosoma cruzi Y assessed as intense cytoplasmic vacuolization at IC50 after 24 hrs by uranyl acetate/lead citrate staining based transmission electron microscopic analysis; type: functional, organism-based
Outline: (§3)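 Trypomastigotes exposed for 24 h in RPMI 1640 (pH 7.5, 20 mM HEPES, 10% FBS, antibiotics) with compound at 1× or 2× the set concentration. Fixed in 2.5% glutaraldehyde, 4% formaldehyde, 0.1 M cacodylate pH 6.8, postfixed in 2% OsO4. Acetone-dehydrated, epon-embedded, sections stained with uranyl acetate/lead citrate and examined by TEM against untreated parasites.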

[7] = test system: Trypanosoma cruzi; assay: Trypanocidal activity against trypamostigote form of Trypanosoma cruzi Y infected in African green monkey Vero cells after 24 hrs by neubauer chamber method; type: functional, organism-based
Outline: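 Y strain trypomastigotes harvested from Vero cell supernatants, 4 × 10^5 cells/well, compounds in triplicate, benznidazole as positive control. Incubated 24 h at 37 °C, 5% CO2. Motile parasites counted in a Neubauer chamber; untreated wells = 100%. IC50 by nonlinear regression over at least seven concentrations.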

[8] = test system: Trypanosoma cruzi; assay: Induction of ultrastructural changes in trypamostigote form of Trypanosoma cruzi Y assessed as intense cytoplasmic vacuolization at 2 times IC50 after 24 hrs by uranyl acetate/lead citrate staining based transmission electron microscopic analysis; type: functional, organism-based; outline: as §3
[9] = test system: Trypanosoma cruzi; assay: Induction of ultrastructural changes in trypamostigote form of Trypanosoma cruzi Y assessed as swelling of mitochondria at IC50 after 24 hrs by uranyl acetate/lead citrate staining based transmission electron microscopic analysis; type: functional, organism-based; outline: as §3
[10] = test system: Trypanosoma cruzi; assay: Antitrypanosomal activity against trypamostigote form of Trypanosoma cruzi Y assessed as decrease in number of parasites after 24 hrs by scanning electron microscopic analysis; type: functional, organism-based; outline: as §2
[11] = test system: Trypanosoma cruzi; assay: Induction of ultrastructural changes in trypamostigote form of Trypanosoma cruzi Y assessed as shortening of flagellum at 2 times IC50 after 24 hrs by scanning electron microscopic analysis; type: functional, organism-based; outline: as §2
[12] = test system: Trypanosoma cruzi; assay: Induction of ultrastructural changes in trypamostigote form of Trypanosoma cruzi Y assessed as alterations in reservosome at IC50 after 24 hrs by uranyl acetate/lead citrate staining based transmission electron microscopic analysis; type: functional, organism-based; outline: as §3
[13] = test system: Trypanosoma cruzi; assay: Induction of ultrastructural changes in trypamostigote form of Trypanosoma cruzi Y assessed as dilated endoplasmic reticulum at 2 times IC50 after 24 hrs by uranyl acetate/lead citrate staining based transmission electron microscopic analysis; type: functional, organism-based; outline: as §3
[14] = test system: Trypanosoma cruzi; assay: Induction of ultrastructural changes in trypamostigote form of Trypanosoma cruzi Y assessed as loss of cytoplasmic material at IC50 after 24 hrs by uranyl acetate/lead citrate staining based transmission electron microscopic analysis; type: functional, organism-based; outline: as §3
[15] = test system: Trypanosoma cruzi; assay: Induction of apoptosis in trypamostigote form of Trypanosoma cruzi Y assessed as late apoptotic cells at 25 uM after 24 hrs by Annexin V-FITC/propidium iodide staining based flow cytometry relative to untreated control; type: functional; outline: as §1
[16] = test system: Trypanosoma cruzi; assay: Induction of ultrastructural changes in trypamostigote form of Trypanosoma cruzi Y assessed as abnormal chromatin condensation at IC50 after 24 hrs by uranyl acetate/lead citrate staining based transmission electron microscopic analysis; type: functional, organism-based; outline: as §3
[17] = test system: Trypanosoma cruzi; assay: Induction of apoptosis in trypamostigote form of Trypanosoma cruzi Y assessed as late apoptotic cells at 5 uM after 24 hrs by Annexin V-FITC/propidium iodide staining based flow cytometry; type: functional, organism-based; outline: as §1
[18] = test system: Trypanosoma cruzi; assay: Induction of ultrastructural changes in trypamostigote form of Trypanosoma cruzi Y assessed as swelling of kinetoplast at 2 times IC50 after 24 hrs by uranyl acetate/lead citrate staining based transmission electron microscopic analysis; type: functional, organism-based; outline: as §3
[19] = Cytotoxicity against BALB/c mouse splenocytes assessed as highest non-toxic concentration causing >90 % incorporation of [3H]-thymidine after 24 hrs by beta counting method; type: cell-based, Splenocyte; settings: read-out: MNTD90
Outline: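 BALB/c mouse splenocytes at 5 × 10^6 cells/well in RPMI-1640 with 10% inactivated FBS. Compounds were dissolved in DMSO (10 mg/mL stock) and serially diluted to 1.0, 5.0, 10, 25, 50 and 100 (final), in triplicate. Controls were saponin and medium with DMSO. 3H-thymidine was added, then 24 h at 37 °C, 5% CO2, and beta counting. Untreated = 100%; >90% incorporation counted as nontoxic.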

[20] = Selectivity index, ratio of MNTD90 for cytotoxicity against BALB/c mouse splenocytes to IC50 for trypamostigote form of Trypanosoma cruzi Y infected in African green monkey Vero cells; type: toxicity, cell-based; settings: read-out: Selectivity Index
[21] = test system: Trypanosoma cruzi; assay: Induction of ultrastructural changes in trypamostigote form of Trypanosoma cruzi Y assessed as abnormal chromatin condensation at 2 times IC50 after 24 hrs by uranyl acetate/lead citrate staining based transmission electron microscopic analysis; type: functional, organism-based; outline: as §3
[22] = test system: Trypanosoma cruzi; assay: Induction of apoptosis in trypamostigote form of Trypanosoma cruzi Y assessed as necrotic cells at 25 uM after 24 hrs by Annexin V-FITC/propidium iodide staining based flow cytometry relative to untreated control; type: functional; outline: as §1
[23] = test system: Trypanosoma cruzi; assay: Trypanocidal activity against epimastigote form of Trypanosoma cruzi Dm28c after 11 days by neubauer chamber method; type: functional; settings: 264 h
[24] = test system: Trypanosoma cruzi; assay: Induction of apoptosis in trypamostigote form of Trypanosoma cruzi Y assessed as late apoptotic cells after 24 hrs by Annexin V-FITC/propidium iodide staining based flow cytometry; type: functional, organism-based; outline: as §1
[25] = test system: Trypanosoma cruzi; assay: Induction of ultrastructural changes in trypamostigote form of Trypanosoma cruzi Y assessed as alterations in reservosome at 2 times IC50 after 24 hrs by uranyl acetate/lead citrate staining based transmission electron microscopic analysis; type: functional, organism-based; outline: as §3

With `O=C1c2ccccc2C(=O)N1C/C=N/N=c1\scc(-c2cccc([N+](=O)[O-])c2)n1-c1ccccc1` the Activity [1] was “inactive”, the Activity [2] was “inactive” and the Activity [3] was “Active”. The Activity [4] was “Dose-dependent effect”, the Activity [5] was “inactive” and the Activity [6] was “Active”. The IC50 [7] was 0.9 µM, the Activity [8] was “Active” and the Activity [9] was “Active”. For the same compound, the Activity [10] was “Dose-dependent effect”, the Activity [11] was “Active” and the Activity [12] was “Active”. The Activity [13] was “Active”, the Activity [14] was “Active” and the Activity [15] was 11%. For the same compound, the Activity [16] was “Active”, the Activity [17] was “inactive” and the Activity [18] was “Active”. For the same compound, the MNTC at 24 h [19] was 103 µM, the selectivity ratio [20] was 115 and the Activity [21] was “Active”. The Activity [22] was 11%, the IC50 [23] was 6 µM and the Activity [24] was “Dose-dependent effect”. For the same compound, the Activity [25] was “Active”.
